Reference: PubChem BioAssay
Activity calls are given as the source filed them.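 How the source made its calls, unless noted: active means viability loss from added drug above about 55%, and viability with drug at most 40%, in both replicates (limit read from the data, passing the limit was not always enough); inconclusive means both conditions met in only one replicate; inactive means neither replicate meets both conditions.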

What was measured:
[1] = Her2 expression decrease, cell viability multiplex – SKBR3 breast tumor cells, AlphaScreen, ATP viability, primary screen (AID 461;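 active means Her2 level under about 52% in both replicate screens, with viability over 70% of control, limit read from the data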;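 on Her2 level: lower value means less Her2 protein in the cells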;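 on viability: percent of carrier control wells set as 100% viability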); conditions: SKBR3 Her2 protein level, 18-24 h, measured here: SKBR3 viability, ATP luminescence, at 10 µM
[2] = molecular target: Receptor tyrosine-protein kinase erbB-2 (Homo sapiens) (UniProt P04626); test: as above; conditions: 18-24 h, at 10 µM, stronger effect = lower value
Sequence of Receptor tyrosine-protein kinase erbB-2 (Homo sapiens) (P04626 whole entry, looked up): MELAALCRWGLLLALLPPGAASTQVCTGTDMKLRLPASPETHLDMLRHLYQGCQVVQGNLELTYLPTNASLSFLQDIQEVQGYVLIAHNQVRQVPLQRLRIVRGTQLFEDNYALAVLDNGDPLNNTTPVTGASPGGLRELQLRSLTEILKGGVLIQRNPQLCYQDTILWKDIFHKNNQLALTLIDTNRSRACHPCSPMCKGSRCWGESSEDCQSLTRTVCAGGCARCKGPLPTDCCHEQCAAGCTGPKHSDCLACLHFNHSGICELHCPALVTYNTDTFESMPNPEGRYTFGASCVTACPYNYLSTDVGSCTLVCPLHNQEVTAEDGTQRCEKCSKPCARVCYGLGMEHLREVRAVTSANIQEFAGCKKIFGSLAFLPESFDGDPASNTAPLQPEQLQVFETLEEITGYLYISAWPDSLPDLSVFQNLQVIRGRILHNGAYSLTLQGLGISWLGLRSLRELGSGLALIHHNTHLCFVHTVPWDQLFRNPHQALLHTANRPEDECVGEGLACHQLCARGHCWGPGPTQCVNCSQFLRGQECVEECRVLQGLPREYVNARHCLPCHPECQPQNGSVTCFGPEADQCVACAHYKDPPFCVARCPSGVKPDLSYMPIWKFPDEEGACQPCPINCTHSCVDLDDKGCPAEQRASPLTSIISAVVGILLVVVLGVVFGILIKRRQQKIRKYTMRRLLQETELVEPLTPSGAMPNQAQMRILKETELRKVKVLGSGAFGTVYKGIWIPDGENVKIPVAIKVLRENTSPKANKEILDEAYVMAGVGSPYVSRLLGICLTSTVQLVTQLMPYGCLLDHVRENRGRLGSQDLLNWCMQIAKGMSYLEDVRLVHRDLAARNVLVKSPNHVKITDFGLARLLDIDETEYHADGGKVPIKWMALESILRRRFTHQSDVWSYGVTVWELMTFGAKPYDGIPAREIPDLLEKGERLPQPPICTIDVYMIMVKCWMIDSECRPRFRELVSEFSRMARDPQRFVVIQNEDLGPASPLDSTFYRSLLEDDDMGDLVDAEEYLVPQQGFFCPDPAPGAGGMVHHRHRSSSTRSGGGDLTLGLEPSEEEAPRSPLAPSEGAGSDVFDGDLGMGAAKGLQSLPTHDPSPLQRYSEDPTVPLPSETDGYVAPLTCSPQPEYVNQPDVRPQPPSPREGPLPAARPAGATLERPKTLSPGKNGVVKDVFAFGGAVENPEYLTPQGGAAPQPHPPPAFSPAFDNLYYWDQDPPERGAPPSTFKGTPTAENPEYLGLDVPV

[3] = reduced viability of SK-BR-3 breast cancer cells – cell-based, 24 h, human, pilot screen (AID 572;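 active means viability at or below 10% of carrier control in both of two separate runs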;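 further: compound exposure lasted between 18 and 24 h rather than exactly 24 h; 100% = carrier-treated control wells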); conditions: SK-BR-3 viability, CellTiter-Glo luminescence, at 10 µM, stronger effect = lower value
[4] = HUVEC growth inhibition – cell-based, human, primary screen (AID 575;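 active means viability at or below 30% in both replicate assays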;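 further: 100% = median of untreated cell wells with 0.1% DMSO on each plate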); conditions: HUVEC proliferation, CellTiter-Glo luminescence, 72 h; at 10 µM; stronger effect = lower value
Procedure, shortened: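 System: primary human umbilical vein endothelial cells; Quantity: 1250 endothelial cells in each well; Buffer or medium: supplemented EBM, 2% fetal bovine serum; Doses: one dose, 10 µM final, 0.1% DMSO; Incubation: 72 h compound incubation; Technique: ATP-based CellTiter-Glo luminescent read; Evaluation: percent of median DMSO-control luminescence; Controls: vehicle and MePR control wells.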

[5] = H69AR cell proliferation blockers – human, duplicate replicates, primary screen (AID 580;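 active means viability at or under a set limit in both replicates, limit being median viability minus 3 SD, cut at about 48% in these data, passing the limit was not always enough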;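 further: 100% = mean luminescence of untreated wells and 0% = no signal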); conditions: H69AR lung tumor cells viability, ATP luminescence, 72 h; at 10 µM; stronger effect = lower value
[6] = MRP1 drug-resistance reversers in H69AR cells – cell-based, doxorubicin co-treatment, pilot screen (AID 601); conditions: CellTiter-Glo, 72 h, at 10 µM; for differential viability (reversal): stronger effect = higher value
[7] = yeast transport mutant growth inhibition pilot in 384-well plates, post-Golgi transport modulator project (AID 636; in the data active means inhibition above about 31%); conditions: absorbance 615 nm, about 18 h, stronger effect = higher value
[8] = growth suppression of yeast trafficking mutant, preliminary HTS, modulators of trafficking downstream of Golgi apparatus project, 1536-format plate, OD 615 nm (AID 637; in the data active means inhibition above about 30%); conditions: yeast transport mutant growth, absorbance 615 nm, 18 h; stronger effect = higher value
[9] = H69AR cells + 2 uM doxorubicin, measured here: viability with 2 uM doxorubicin, stronger effect = lower value
[10] = H69AR cells, compound alone cytotoxicity

| Structure (SMILES) | viability [1] | Her2 level [2] | viability [3] | viability [4] | viability [5] | differential viability (reversal) ([6]; H69AR cells + 2 uM doxorubicin) | viability [6, 9] | viability [6, 10] | inhibition [7] | inhibition [8] |
| --- | --- | --- | --- | --- | --- | --- | --- | --- | --- | --- |
| c1cncc(-c2nc3c4ccccc4nc(N4CCC(N5CCCCC5)CC4)n3n2)c1 | 93.5% | 79.5% (inactive) | 93.5% (inactive) | 80.1% (inactive) | 84.1% (inactive) | 2.83% (inactive) | 81.2% | 84.1% | -9.73% (inactive) | -0.48% (inactive) |
| Cc1ccc(NC(=O)CSc2nnc(CCCCCNC(=O)OC(C)(C)C)o2)c(C)c1 | 112% | 87% (inactive) | 112% (inactive) | 88.6% (inactive) | 93.2% (inactive) | 1.79% (inactive) | 91.4% | 93.2% | 1.71% (inactive) | 1.29% (inactive) |
| C#CC1(O)CC(C)N(C)C(C)C1 (stereo not given) | 105% | 85% (inactive) | 105% (inactive) | 85.3% (inactive) | 91.9% (inactive) | 13.6% (inactive) | 78.3% | 91.9% | -4.55% (inactive) | -4.6% (inactive) |
| Nc1nonc1-n1nnc(C(=O)c2ccccc2)c1-c1ccccc1 | 96.5% | 100% (inactive) | 96.5% (inactive) | 63.6% (inactive) | 99.4% (inactive) | 7.96% (inactive) | 91.4% | 99.4% | -6.58% (inactive) | 6.03% (inactive) |
| COc1ccccc1N1CCN(C/C(O)=C(\C#N)c2nc(-c3ccccc3)cs2)CC1 | 94% | 108% (inactive) | 94% (inactive) | 84.1% (inactive) | 90.8% (inactive) | -6.43% (inactive) | 97.2% | 90.8% | 0.55% (inactive) | 12.5% (inactive) |
| COC(=O)c1[nH]c(C)c(/C(O)=C2\C(=O)C(=O)N(CCN(C)C)C2c2ccccc2OC)c1C (stereo not given) | 88% | 114% (inactive) | 88% (inactive) | 79% (inactive) | 84.3% (inactive) | 1.34% (inactive) | 82.9% | 84.3% | -6.89% (inactive) | -1.5% (inactive) |
| O=C(C1CCC(CNS(=O)(=O)c2cccc3cccnc23)CC1)N1CCCC1 (stereo not given) | 98.5% | 104% (inactive) | 98.5% (inactive) | 99.9% (inactive) | 99.9% (inactive) | 3.37% (inactive) | 96.6% | 99.9% | -1.07% (inactive) | -6.72% (inactive) |
| COc1ccc(Cn2c(=O)[nH]c3cc(C(=O)NCCCN4CCCC4)ccc3c2=O)cc1 | 106% | 94% (inactive) | 106% (inactive) | 103% (inactive) | 92.3% (inactive) | 6.71% (inactive) | 85.6% | 92.3% | -7.03% (inactive) | 4.33% (inactive) |
| Cc1ccc(C2/C(=C(/O)c3cnn(-c4ccccc4)c3C)C(=O)C(=O)N2CCN2CCOCC2)o1 (stereo not given) | 77.5% | 79% (inactive) | 77.5% (inactive) | 112% (inactive) | 85% (inactive) | 7.89% (inactive) | 77.1% | 85% | -4.61% (inactive) | -1.09% (inactive) |
| CC1Cc2ccccc2N1Cc1cc(=O)n2ccsc2n1 (stereo not given) | 102% | 78.5% (inactive) | 102% (inactive) | 80.4% (inactive) | 74.7% (inactive) | -17.9% (inactive) | 92.6% | 74.7% | -2.99% (inactive) | -6.98% (inactive) |
| Cc1cc2c(c(=O)o1)C(C13C=CC(CC1)C3)C(C#N)=C(N)O2 (stereo not given) | 124% | 94.5% (inactive) | 124% (inactive) | 90.1% (inactive) | 99.8% (inactive) | 13.2% (inactive) | 86.6% | 99.8% | -6.4% (inactive) | -5.97% (inactive) |
| O=C(COc1ccc2c(c1)OCO2)NC12CC3CC(CC(C3)C1)C2 | 89.5% | 93% (inactive) | 89.5% (inactive) | 75.2% (inactive) | 80.8% (inactive) | -5.25% (inactive) | 86% | 80.8% | -5.07% (inactive) | -6.07% (inactive) |
| COc1ccc(C(=O)CN2C(=O)NC3(CCCc4ccccc43)C2=O)cc1OC (stereo not given) | 98% | 84.5% (inactive) | 98% (inactive) | 95.6% (inactive) | 88.6% (inactive) | 10.9% (inactive) | 77.7% | 88.6% | -1.87% (inactive) | 2.42% (inactive) |
| C/C(=C\C(=O)O)CC(=O)O | 100% | 119% (inactive) | 100% (inactive) | 98% (inactive) | 84.5% (inactive) | -15.7% (inactive) | 100% | 84.5% | -7.5% (inactive) | 5.25% (inactive) |
| O=C(CSc1nnc(C2COc3ccccc3O2)o1)N1CCCc2ccccc21 (stereo not given) | 85.5% | 78% (inactive) | 85.5% (inactive) | 60.9% (inactive) | 92.3% (inactive) | -3.22% (inactive) | 95.5% | 92.3% | -5.26% (inactive) | -4% (inactive) |
| COc1ccc(S(=O)(=O)NCCOc2ccccc2)cc1OC | 94% | 90.5% (inactive) | 94% (inactive) | 97.7% (inactive) | 91.5% (inactive) | -2.55% (inactive) | 94.1% | 91.5% | 6.76% (inactive) | 2.3% (inactive) |

| Structure (SMILES) | viability [1] | Her2 level [2] | viability [3] | viability [4] | viability [5] | differential viability (reversal) ([6]; H69AR cells + 2 uM doxorubicin) | viability [6, 9] | viability [6, 10] | inhibition [7] | inhibition [8] |
| --- | --- | --- | --- | --- | --- | --- | --- | --- | --- | --- |
| NS(=O)(=O)c1ccc(NC(=O)N[C@@H](Cc2ccccc2)C(=O)O)cc1 | 82.5% | 95.5% (inactive) | 82.5% (inactive) | 95.6% (inactive) | 97.6% (inactive) | 5% (inactive) | 92.6% | 97.6% | -3.73% (inactive) | 4.52% (inactive) |
| O=C1c2ccccc2C(Nc2ccc3nc(-c4cccnc4)[nH]c3c2)N1Cc1ccco1 (stereo not given) | 88.5% | 108% (inactive) | 88.5% (inactive) | 87.5% (inactive) | 91.2% (inactive) | 10.1% (inactive) | 81.1% | 91.2% | 2.44% (inactive) | -4.17% (inactive) |
| CCn1c(CCNC(=O)c2cccs2)nnc1SCC(=O)c1ccc(OC)cc1 | 106% | 138% (inactive) | 106% (inactive) | 95.7% (inactive) | 97.4% (inactive) | -5.32% (inactive) | 103% | 97.4% | -1.71% (inactive) | -0.33% (inactive) |
| Cc1cccc(NC(=O)c2cc3ccccc3o2)c1 | 142% | 114% (inactive) | 142% (inactive) | 75.8% (inactive) | 86.3% (inactive) | 8.2% (inactive) | 78.1% | 86.3% | -7.4% (inactive) | -1.27% (inactive) |
| COc1ccccc1C(=O)NC(C)C(c1cccs1)N1CCN(C)CC1 (stereo not given) | 103% | 149% (inactive) | 103% (inactive) | 78.9% (inactive) | 91.1% (inactive) | -0.4% (inactive) | 91.5% | 91.1% | 1.58% (inactive) | -6.67% (inactive) |
| FC(F)(F)C(F)(F)C(F)(F)c1nnc2ccc(N3CCOCC3)nn12 | 97.5% | 118% (inactive) | 97.5% (inactive) | 84.8% (inactive) | 83.7% (inactive) | -0.265% (inactive) | 83.9% | 83.7% | 4.21% (inactive) | 7.94% (inactive) |
| CCN1CCCC1CNCc1ccc(Cl)cc1Cl (stereo not given) | 92.5% | 116% (inactive) | 92.5% (inactive) | 111% (inactive) | 104% (inactive) | 9.34% (inactive) | 94.4% | 104% | 0.95% (inactive) | 6.83% (inactive) |
| CN(C)c1cccc(C(=O)OCC(=O)NCc2ccco2)c1 | 102% | 86.5% (inactive) | 102% (inactive) | 87% (inactive) | 86.2% (inactive) | 7.69% (inactive) | 78.6% | 86.2% | -4.81% (inactive) | -2.22% (inactive) |
| CN1CCN(C(=O)C2(NC(=O)Nc3cccc(F)c3)CCCCC2)CC1 | 81% | 97% (inactive) | 81% (inactive) | 97.4% (inactive) | 93.9% (inactive) | -9.36% (inactive) | 103% | 93.9% | -3.65% (inactive) | -3.02% (inactive) |
| CCOC(=O)CN1CC23C=CC(O2)C(C(=O)NCc2ccc(F)cc2)C3C1=O (stereo not given) | 88% | 93.5% (inactive) | 88% (inactive) | 102% (inactive) | 98.9% (inactive) | 12.5% (inactive) | 86.4% | 98.9% | -0.38% (inactive) | -0.17% (inactive) |
| NC(=O)CSCc1ccc(Br)cc1 | 100% | 91.5% (inactive) | 100% (inactive) | 98.6% (inactive) | 108% (inactive) | 0.415% (inactive) | 108% | 108% | -4.67% (inactive) | 2.62% (inactive) |
| OC1(c2cccc(C(F)(F)F)c2)CCNCC1 | 110% | 91% (inactive) | 110% (inactive) | 96.5% (inactive) | 90.8% (inactive) | 4.62% (inactive) | 86.2% | 90.8% | -8.53% (inactive) | -3.02% (inactive) |
| Cc1ccc(S(=O)(=O)N2CCCC(c3nnc4n3-c3ccccc3SC4)C2)cc1 (stereo not given) | 78% | 71.5% (inactive) | 78% (inactive) | 87.2% (inactive) | 76.5% (inactive) | 4.54% (inactive) | 72% | 76.5% | -8.67% (inactive) | 4.92% (inactive) |
| Cc1cc(Cn2ccnc2)c(C)cc1Cn1ccnc1 | 82% | 91.5% (inactive) | 82% (inactive) | 107% (inactive) | 101% (inactive) | 6.74% (inactive) | 94.1% | 101% | -3.6% (inactive) | -0.32% (inactive) |
| COc1ccc(-c2cc(N3CCCC3)n3ncnc3n2)cc1 | 86% | 94.5% (inactive) | 86% (inactive) | 78.7% (inactive) | 87.2% (inactive) | 11.9% (inactive) | 75.2% | 87.2% | -5.27% (inactive) | -2.46% (inactive) |
